{"data": "Experimental data collected from several papers", "read-out": "cell growth or viability", "note": "Protocols differ between the studies behind these lines."}
{"SMILES": "C=C(F)C(=O)N1CCN(c2nc(OC[C@@H]3CCCN3C)nc3c2CCN(c2cccc4cccc(Cl)c24)C3)C[C@@H]1CC#N", "cell line": "SW480", "assay": "ATP luminescence", "conditions": "3D culture", "endpoint": "IC50", "result": "> 1000 nM"}
{"SMILES": "CC1(CN)CCN(c2cnc3c(Sc4ccncc4Cl)n[nH]c3n2)CC1", "cell line": "HGC-27", "assay": "CCK-8", "conditions": "96 h", "endpoint": "IC50", "result": "4830 nM"}
{"SMILES": "Cc1noc2c1-c1ccccc1C(c1ccc(Cl)cc1)=N[C@H]2CC(N)=O", "cell line": "Kasumi 1", "assay": "ATP luminescence", "conditions": "72 h", "endpoint": "IC50", "result": "263 nM"}
{"SMILES": "Cc1cccc(-c2[nH]c(CNc3ccccc3F)nc2-c2ccc3ncnn3c2)n1", "cell line": "MM1.S", "assay": "XTT", "endpoint": "IC50", "result": "~1500 nM"}
{"SMILES": "COc1cc2c3c(n(CCCNC(C)C)c(=O)c2cc1OC)-c1nc2c(cc1C3=O)OCO2", "cell line": "Kasumi 1", "assay": "MTS", "conditions": "72 h", "endpoint": "IC50", "result": "432 nM"}
{"SMILES": "O=C(NO)c1ccc(CNc2nc3cccc(-c4ccc5c(c4)OCO5)n3n2)cc1", "cell line": "A498", "assay": "SRB", "endpoint": "GI50", "result": "510 nM"}
{"SMILES": "C=CC(=O)NC1CCN(c2ncc3ncnc(Nc4ccc(Oc5ccc6c(c5)ncn6C)c(C)c4)c3n2)CC1", "cell line": "GP2d", "endpoint": "EC50", "result": "12300 nM"}
{"SMILES": "COc1cc2c3c(n(CCCNCCO)c(=O)c2cc1OC)-c1nc2c(cc1C3=O)OCO2", "cell line": "Kasumi 1", "assay": "MTS", "conditions": "72 h", "endpoint": "IC50", "result": "530 nM"}
{"SMILES": "CC1(C)CCC(CN2CCN(c3ccc(C(=O)NS(=O)(=O)c4ccc(NCC5CCOCC5)c([N+](=O)[O-])c4)c(Oc4cnc5[nH]ccc5c4)c3)CC2)=C(c2ccc(Cl)cc2)C1", "cell line": "Toledo", "assay": "ATP luminescence", "conditions": "48 h", "endpoint": "IC50", "result": "71 nM"}
{"SMILES": "C=CC(=O)N1CCN(c2nc(=O)n(-c3c(C)ccnc3C(C)C)c3nc(-c4c(O)cccc4F)c(F)cc23)[C@@H](C)C1", "cell line": "SW480", "assay": "ATP luminescence", "endpoint": "IC50", "result": "> 10000 nM"}
{"SMILES": "Nc1cccc2c1C(=O)N(C1CCC(=O)NC1=O)C2=O (stereo not drawn)", "cell line": "MM1.S", "assay": "XTT", "endpoint": "IC50", "result": "~300 nM"}
{"SMILES": "CC(C)c1ccccc1[C@@H]1CCCN1C1CC2(CCN(c3ccc(C(=O)NS(=O)(=O)c4ccc(NC[C@H]5CC[C@](C)(O)CC5)c([N+](=O)[O-])c4)c(Oc4cnc5[nH]ccc5c4)c3)CC2)C1", "cell line": "Toledo", "assay": "ATP luminescence", "conditions": "48 h", "endpoint": "IC50", "result": "4.6 nM"}
